The text below walks through data of ChEMBL document CHEMBL1828568, “Novel imaging agents for β-amyloid plaque based on the N-benzoylindole core” (Bioorg Med Chem Lett, 2011).

The nature of this experiment: Displacement of [125I]TZDM from amyloid beta (1 to 40) aggregates after 2 hrs by gamma counting. Summed up:
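Competition binding against [125I]TZDM as radiolabeled standard, using Aβ1–40 aggregates; run in triplicate, results as mean ± SD.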

In turn, `COc1ccc(/C=C/C(=O)n2ccc3cc(F)ccc32)cc1` had a Ki of 0.0324 µM.

For orientation: Ki means a dissociation constant, usually derived from enzyme kinetics or from competition with a known ligand.
